Compound activity: PubChem BioAssay, Sanford-Burnham Center for Chemical Genomics
Compounds with a hit are over-represented: about 0.79% of the library has one in this group of screens.
hIAP block: human IAP inhibition; P09923; purified IAP, CDP-Star luminescence, 30 min; inhibition, % at 10 µM; 330,000 tested, 0.12% active; AID 2544;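 active means inhibition reaching a set limit with compound at 10 µM in the primary screen, cut at about 35% in these data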;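 further: plate controls were DMSO wells with enzyme for no effect and no-enzyme buffer wells for full effect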
Target sequence (P09923 whole entry, looked up): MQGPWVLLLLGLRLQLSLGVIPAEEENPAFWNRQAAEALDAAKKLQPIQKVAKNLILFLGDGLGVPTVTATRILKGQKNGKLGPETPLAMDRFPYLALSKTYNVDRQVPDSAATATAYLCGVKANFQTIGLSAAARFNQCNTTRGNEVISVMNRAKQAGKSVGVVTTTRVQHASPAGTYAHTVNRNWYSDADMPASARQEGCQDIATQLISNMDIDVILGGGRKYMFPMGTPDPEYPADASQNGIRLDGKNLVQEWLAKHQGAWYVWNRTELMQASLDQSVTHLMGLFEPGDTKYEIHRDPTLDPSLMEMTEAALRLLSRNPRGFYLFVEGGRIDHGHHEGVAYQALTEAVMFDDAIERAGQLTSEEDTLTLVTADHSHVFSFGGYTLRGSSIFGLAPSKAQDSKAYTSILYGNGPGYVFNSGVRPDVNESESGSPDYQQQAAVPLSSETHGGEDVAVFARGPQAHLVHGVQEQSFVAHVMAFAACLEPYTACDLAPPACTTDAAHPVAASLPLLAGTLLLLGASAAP
bIAP inh: intestinal alkaline phosphatase (bovine) inhibition. purified bovine IAP, CDP-star luminescence, 30 min. inhibition, % at 20 µM. 190,000 tested, under 10 active. AID 1019;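 active means over 50% inhibition of intestinal alkaline phosphatase at 20 µM in the single-dose screen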
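Incubation: 30 min reaction at room temperature / Material: purified bovine intestinal alkaline phosphatase (IAP) enzyme / Input: enzyme at 1/65,000,000 dilution / Dosing: 20 µM single dose / Signal: CDP-star luminescence signal / Reagent: CDP-star chemiluminescent phosphatase substrate, 30 µM final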
mIAP activ: mouse IAP activation; 330,000 tested, 0.24% active; activation factor at 10 µM; muIAP, CDP-Star luminescence, 30 min; hits give high values; 1 = vehicle-only enzyme signal, 0 = enzyme-free wells;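 active means activation factor of at least 2 at 20 µM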
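System: Mouse IAP enzyme | Also added: CDP-Star substrate | Dosing: Compounds dispensed in DMSO | Schedule: 30 min enzyme-substrate-compound incubation at room temperature | Technique: Chemiluminescence readout | Control set: DMSO-only wells and no-enzyme negative control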
mIAP block: blocks mouse intestinal alkaline phosphatase; purified mouse IAP, CDP-Star luminescence, 30 min; inhibition, % at 10 µM; 330,000 tested, 0.2% active; AID 2806;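 active means inhibition of at least 40% at 10 µM in the primary screen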;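 further: plate controls were DMSO with enzyme for no effect and no enzyme wells for full effect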
hIAP activ: increases human intestinal alkaline phosphatase activity; 330,000 tested, 0.16% active; activation factor at 10 µM; AID 2524; purified human IAP, CDP-Star luminescence, 30 min; hits give high values; 1 = vehicle-only enzyme, 0 = enzyme-free background;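 active means activation factor of the enzyme at least 2-fold when tested at 20 µM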
bIAP activator: intestinal alkaline phosphatase (bovine) activation. activation factor at 20 µM. purified bovine IAP, CDP-star luminescence, 30 min; hits give high values; fold of DMSO-control signal, blank-subtracted. 200,000 tested, 0.17% active;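 active means activation factor of 2 or more at 20 µM, a signal rise over negative controls twice the positive control's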
mIAP inh confirm: mouse IAP inhibition confirmation; purified mouse IAP, CDP-Star luminescence, 30 min; 11,000 tested, 4.7% active; shares compounds with mIAP block; inhibition, % at 10 µM; AID 434971;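 active means inhibition of at least 40% at 10 µM in either of the two replicates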;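 further: plate controls were DMSO wells with enzyme for no effect and buffer wells lacking enzyme for full effect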
An asterisk follows results filed as active.

`O=C(Oc1ccc([N+](=O)[O-])cc1)C1CC(=O)N(c2ccc3c(c2)OCCO3)C1` (stereo not given) gave hIAP block -12, mIAP activ 1, mIAP block -4 and hIAP activ 1.1.
For COc1ccc(NC(=O)Nc2ccc(F)c(Cl)c2)cc1 the results were hIAP block 9, bIAP inh 3, mIAP activ 1.9, mIAP block -89, hIAP activ 0.91 and bIAP activator 1.
For COc1ccc(C)cc1C(=O)CCC(=O)NCCc1ccc(S(N)(=O)=O)cc1 the results were hIAP block -8, mIAP activ 0.98, mIAP block 2 and hIAP activ 1.1.
CSC1=NSC2=NC(=O)/C(=C/c3coc4ccc(O)cc4c3=O)C(=N)N12 was read as hIAP block -4, bIAP inh 37, mIAP activ 0.44, mIAP block 56*, hIAP activ 1, bIAP activator 0.6 and mIAP inh confirm 55*.
Screening CC(=O)NCc1ccc(-c2csc(N)n2)s1 returned hIAP block 12, bIAP inh 9, mIAP activ 0.28, mIAP block 72*, hIAP activ 0.88, bIAP activator 0.9 and mIAP inh confirm 77*.
Screening CC(=O)N/N=C/c1cc(C)n(-c2ccc(Br)cc2)c1C returned hIAP block -14, bIAP inh -16, mIAP activ 1.1, mIAP block -10, hIAP activ 1.1 and bIAP activator 1.2.
Screening CCN1C(=O)/C(=C2\SC(=S)N(NC(=O)c3cccnc3)C2=O)c2ccccc21 returned hIAP block -18, mIAP activ 0.51, mIAP block 49*, hIAP activ 1.2 and mIAP inh confirm 64*.
`O=C(/C=C/c1ccc(O)c(O)c1)OC(Cc1ccc(O)c(O)c1)C(=O)O` (stereo not given) gave hIAP block 31, mIAP activ 0.23, mIAP block 77*, hIAP activ 0.69 and mIAP inh confirm 78*.
For CS(=O)(=O)c1ccc(Cl)c(NC(=O)Cc2c(Cl)cccc2Cl)c1 the results were hIAP block -10, bIAP inh 12, mIAP activ 1, mIAP block 0, hIAP activ 1.1 and bIAP activator 0.9.
`C=C1CCN([C@@H](CC(C)C)C(=O)NCc2ccc(Cl)c(Cl)c2)S(=O)(=O)c2ccccc21` gave hIAP block 24, mIAP activ 1.2, mIAP block -19 and hIAP activ 0.76.
Screening Cc1ccc(S(=O)(=O)Nc2ccc(O)c(Sc3ncn[nH]3)c2)cc1 returned hIAP block -4, bIAP inh 1, mIAP activ 0.5, mIAP block 50*, hIAP activ 1, bIAP activator 1 and mIAP inh confirm 65*.
Screening O=C(/C=C/c1ccco1)NCc1ccc(F)cc1 returned hIAP block 4, bIAP inh -5, mIAP activ 1, mIAP block 0, hIAP activ 0.96 and bIAP activator 1.
For Cc1ccc(C)c(NC(=O)CCNS(=O)(=O)c2ccc3[nH]c(=O)oc3c2)c1 the results were hIAP block -4, mIAP activ 0.3, mIAP block 70*, hIAP activ 1 and mIAP inh confirm 82*.
Screening CCCOc1ccc(C(=O)NNC(=S)NC(=O)c2ccccc2)cc1 returned hIAP block -27, mIAP activ 0.93, mIAP block 8 and hIAP activ 1.3.
Screening CCOC(=O)C1CCN(C(=O)C2(NC(=O)Nc3ccccc3C)CCCCC2)CC1 returned hIAP block -21, mIAP activ 1.1, mIAP block -7 and hIAP activ 1.2.
CCc1nnc(NC(=O)c2ccc3ccccc3n2)s1 was read as hIAP block -53, bIAP inh -45, mIAP activ 0.75, mIAP block 25, hIAP activ 1.5 and bIAP activator 1.5.
`Cc1ccc(S(=O)(=O)N(C)C[C@H]2Oc3c(NC(=O)Nc4cccc5ccccc45)cccc3C(=O)N([C@@H](C)CO)C[C@@H]2C)cc1` gave hIAP block -18, mIAP activ 4.4*, mIAP block -339, hIAP activ 1.2 and mIAP inh confirm -214.
Screening Cc1ccc(NC(=S)NC(=O)/C=C/c2ccco2)c(O)c1 returned hIAP block -1, bIAP inh -3, mIAP activ 0.53, mIAP block 47*, hIAP activ 1, bIAP activator 1 and mIAP inh confirm 54*.
`CCc1cc(Cn2nc(-c3ccccc3)cc2C(=O)NCc2ccccc2OC)on1` gave hIAP block 2, mIAP activ 2.6*, mIAP block -159, hIAP activ 0.97 and mIAP inh confirm -99.
`Cc1ccc(NC(=S)NC2CCSc3ccccc32)cc1C` (stereo not given) gave hIAP block -35, mIAP activ 4.7*, mIAP block -375, hIAP activ 1.3 and mIAP inh confirm -172.
For Cc1cc(F)ccc1S(=O)(=O)Nc1ccc(O)c(Sc2ncn[nH]2)c1 the results were hIAP block -6, mIAP activ 0.3, mIAP block 70*, hIAP activ 1.1 and mIAP inh confirm 66*.
`O=C(Nc1ccc(Cl)cc1)Nc1ccc(Cl)c(Cl)c1` gave hIAP block -17, mIAP activ 3.3*, mIAP block -227, hIAP activ 1.2 and mIAP inh confirm -127.
For N=C1/C(=C\c2ccc(SCc3ccco3)o2)C(=O)N=C2SC=NN12 the results were hIAP block -2, bIAP inh 6, mIAP activ 0.31, mIAP block 69*, hIAP activ 1, bIAP activator 0.9 and mIAP inh confirm 76*.
Screening C#CCOCCOCCOCCNc1nc(N2CCN(C(=O)CCCCCCCCCCNC(=O)[C@H](CO)n3cc(CCCSC)nn3)CC2)nc(N2CCN(C(=O)CCCCCCCCCCNC(=O)[C@H](CCCCN)n3cc(CCO)nn3)CC2)n1 returned hIAP block 4, mIAP activ 1.4, mIAP block -36 and hIAP activ 0.96.
For O=C1OC2(c3ccccc31)c1cc(I)c(O)c(I)c1Oc1c2cc(I)c(O)c1I the results were hIAP block 26, mIAP activ 0.56, mIAP block 44*, hIAP activ 0.74 and mIAP inh confirm 64*.
`O=C(CCn1ccnc1)Nc1nc2ccccc2[nH]1` gave hIAP block -47, bIAP inh -36, mIAP activ 0.96, mIAP block 4, hIAP activ 1.5 and bIAP activator 1.4.
For CC(=O)N1CC(C)Oc2ccc(S(=O)(=O)Nc3ccc(Cl)cn3)cc21 (stereo not given) the results were hIAP block -11, mIAP activ 0.95, mIAP block 5 and hIAP activ 1.1.
Screening O=C(Nc1nc(-c2ccco2)c(-c2ccco2)s1)c1c(F)cccc1Cl returned hIAP block 16, mIAP activ 0.3, mIAP block 70*, hIAP activ 0.84 and mIAP inh confirm 72*.
COCC1CCN(C(=O)c2cc(COc3ccc(-n4cncn4)cc3)on2)C1 (stereo not given) was read as hIAP block 13, mIAP activ 0.97, mIAP block 3 and hIAP activ 0.87.
